Laboratory results: ChEMBL document CHEMBL4334554, “Structure-Guided Design of Substituted Biphenyl Butanoic Acid Derivatives as Neprilysin Inhibitors” (ACS Med Chem Lett, 2020)
The source made the active and inactive calls. The calls are words filed in the database; no cut-off is given here.

Assays:
[1] = Oral bioavailability in Sprague-Dawley rat at 3 mg/kg measured upto 24 hrs by HPLC-MS/MS analysis; assay type: ADME, organism-based; details: in vivo
[2] = AUC (0 to 7 hrs) in Sprague-Dawley rat at 3 mg/kg, po measured upto 24 hrs by HPLC-MS/MS analysis; assay type: ADME, organism-based; parameters: time < 7 hr, dose 3 mg/kg, route oral; details: in vivo
Rattus norvegicus [3] = experiment: In vivo inhibition of NEP in po dosed Sprague-Dawley rat assessed as increase in PANP level measured up to 8 hrs; assay type: functional, organism-based
Procedure, shortened: (§1)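 ANP potentiation model in conscious, chronically cannulated adult male Sprague–Dawley rats. Rats received an IV infusion of rat ANP to saturate the clearance receptors, so that ANP was removed mainly by NEP. The ethyl ester prodrug was then dosed orally. Blood was sampled at baseline and at intervals up to 8 h. Plasma ANP was read as % baseline, alongside parent plasma levels.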

[4] = Prodrug activation in rat
[5] = Prodrug activation in dog; parameters: species or system Canis lupus familiaris
[6] = Cmax in Sprague-Dawley rat at 3 mg/kg, po measured upto 24 hrs by HPLC-MS/MS analysis; assay type: ADME, organism-based; parameters: dose 3 mg/kg, route oral; details: in vivo
[7] = Prodrug activation in monkey; parameters: species or system Macaca mulatta; details: rhesus monkey
[8] = Stability in rat liver microsomes assessed as intrinsic clearance; assay type: ADME, Microsome; details: read-out: CLH
[9] = Volume of distribution in Sprague-Dawley rat at 1 mg/kg, iv; assay type: ADME, organism-based; details: in vivo
[10] = Oral bioavailability in Sprague-Dawley rat at 3 mg/kg; assay type: ADME, organism-based; details: in vivo
[11] = Intrinsic clearance in human Hepatocyte assessed per million cells; assay type: ADME, cell-based; details: hepatocytes, read-out: CLH
Rattus norvegicus [12] = experiment: In vivo inhibition of NEP in Sprague-Dawley rat assessed as increase in PANP level at 30 mg/kg, po measured after 15 mins; assay type: functional, organism-based
Procedure, shortened: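 Conscious, chronically cannulated adult male Sprague–Dawley rats received an IV infusion of rat ANP to saturate natriuretic peptide clearance receptors, so ANP elimination relied mainly on NEP. The ethyl ester prodrug was then given orally at 30 mg/kg. Blood was drawn at baseline before dosing and at intervals up to 8 h, and plasma ANP was expressed as % baseline, with parallel PK.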

[13] = Clearance in Sprague-Dawley rat at 1 mg/kg, iv; assay type: ADME, organism-based; details: in vivo
[14] = Half life in Sprague-Dawley rat at 1 mg/kg, iv; assay type: ADME, organism-based; details: in vivo
[15] = Stability in human liver microsomes assessed as intrinsic clearance; assay type: ADME, Microsome; details: read-out: CLH
[16] = Plasma concentration in Sprague-Dawley rat at 30 mg/kg, po; assay type: ADME, organism-based; details: in vivo; procedure, shortened: as §1
[17] = Intrinsic clearance in rat Hepatocyte assessed per million cells; assay type: ADME, cell-based; details: hepatocytes, read-out: CLH
[18] = Volume of distribution at steady state in Sprague-Dawley rat at 1 mg/kg, iv measured upto 24 hrs by HPLC-MS/MS analysis; assay type: ADME, organism-based; details: in vivo, read-out: Vdss
[19] = AUC (0 to 7 hrs) in Sprague-Dawley rat at 1 mg/kg, iv measured upto 24 hrs by HPLC-MS/MS analysis; assay type: ADME, organism-based; parameters: time < 7 hr, dose 1 mg/kg, route intravenous; details: in vivo
[20] = Terminal half life in Sprague-Dawley rat at 1 mg/kg, iv measured upto 24 hrs by HPLC-MS/MS analysis; assay type: ADME, organism-based; details: in vivo, read-out: beta t1/2 (converted)
[21] = Clearance in Sprague-Dawley rat at 1 mg/kg, iv measured upto 24 hrs by HPLC-MS/MS analysis; assay type: ADME, organism-based; details: in vivo
[22] = Clearance in monkey plasma; assay type: ADME, cell-free, Macaca mulatta; details: rhesus monkey
[23] = Apparent half life in dog; assay type: ADME, Canis lupus familiaris; details: in vivo, read-out: t1/2(app) (converted)
[24] = Apparent half life in monkey; assay type: ADME, Macaca mulatta; details: rhesus monkey, in vivo; read-out: t1/2(app) (converted)
[25] = Clearance in dog plasma; assay type: ADME, cell-free, Canis lupus familiaris

Compound: CCOC(=O)C[C@@H](Cc1ccc(-c2cccc(Cl)c2)cc1)NC(=O)CCC(=O)O
- bioavailability [1]: 42%
- AUC(0-t) at 7 h [2]: 10.1 µM·h
- inhibition (Rattus norvegicus [3]): Dose-dependent effect
- Activity [4]: 99%
- Activity [5]: 5%
- Cmax [6]: 12.6 µM
- Activity [7]: 69%

Compound: O=C(O)CCC(=O)N[C@@H](CC(=O)O)Cc1ccc(-c2ccccc2)cc1
- microsomal CLint [8]: < 3.42 µL/min/mg
- Vd [9]: 0.2 L/kg
- bioavailability [10]: 66%
- hepatocyte CLint [11]: 0.68 µL/min/1e6 cells
- inhibition (Rattus norvegicus [12]): Active
- clearance [13]: 11 mL/min/kg
- half-life [14]: 2.5 h
- microsomal CLint [15]: < 3.42 µL/min/mg
- concentration [16]: > 2 µM
- hepatocyte CLint [17]: 2.1 µL/min/1e6 cells

Compound: COc1ccc(Cl)cc1-c1ccc(C[C@H](CC(=O)O)NC(=O)CCC(=O)O)cc1
- Vd [18]: 0.1 L/kg
- AUC(0-t) at 7 h [19]: 8.1 µM·h
- half-life [20]: 1 h
- clearance [21]: 5 mL/min/kg

Compound: CCOC(=O)C[C@@H](Cc1ccc(-c2cc(Cl)ccc2OC)cc1)NC(=O)CCC(=O)O
- bioavailability [1]: 25%
- AUC(0-t) at 7 h [2]: 5.63 µM·h
- Cmax [6]: 5.38 µM

Compound: CCOC(=O)[C@H](C)C[C@@H](Cc1ccc(-c2ccccc2)cc1)NC(=O)CCC(=O)O
- inhibition (Rattus norvegicus [12]): Active

Compound: O=C(O)CCC(=O)N[C@@H](CC(=O)O)Cc1ccc(-c2cccc(Cl)c2)cc1
- clearance [22]: 3 mL/min/kg
- Vd [18]: 0.1 L/kg
- AUC(0-t) at 7 h [19]: 8.73 µM·h
- half-life [20]: 0.8 h
- clearance [21]: 5 mL/min/kg
- half-life [23]: 0.8 h
- half-life [24]: 4 h
- clearance [25]: 29 mL/min/kg
